Laboratory results as given in ChEMBL document CHEMBL1150832, “Phenylnaphthalene compounds from the subterranean part of Vitex rotundifolia and their antibacterial activity against methicillin-resistant Staphylococcus aureus” (2001).
In brackets after ≈: the same amount, converted by molar mass. Activity calls are given as the source filed them. No cut-off for these calls is given here.

Assays:
Staphylococcus aureus [1] = test: Antimicrobial activity against methicillin-sensitive Staphylococcus aureus ATCC 6538 at 100 ug after 20 hrs by agar plate diffusion assay; format: functional, organism-based
Method in brief: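 Agar disk diffusion. Cells were grown on Mueller-Hinton agar at 37 °C for 24 h, resuspended in Mueller-Hinton broth to 108 CFU/mL and incubated again. They were then diluted to 105 CFU/mL and used to inoculate Mueller-Hinton agar plates. 6 mm disks loaded with 100 µg compound were placed on the plates and incubated 20 h at 37 °C. Inhibition zones >10 mm were scored positive.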

Staphylococcus aureus [2] = test: Antimicrobial activity against methicillin-resistant Staphylococcus aureus 0018 after 20 hrs by serial twofold dilution method; format: functional; settings: Staphylococcus aureus, 0018, 20 h
Method in brief: (§1)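 Agar dilution MIC on Mueller-Hinton agar, following the Japanese Society for Antimicrobial Chemotherapy (1981) method. MRSA clinical isolates from Tokushima University Hospital were grown on Mueller-Hinton agar at 37 °C for 24 h, then resuspended in Mueller-Hinton broth. Suspensions of 1 × 10^6 CFU/mL were spotted with a replicating device. Plates were read after 20 h at 37 °C.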

Staphylococcus aureus [3] = test: Antimicrobial activity against methicillin-resistant Staphylococcus aureus 0005 at 100 ug after 20 hrs by agar plate diffusion assay; format: functional, organism-based
Method in brief: (§2)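 Disk diffusion against MRSA clinical isolates from Tokushima University Hospital. Cells were grown on Mueller-Hinton agar at 37 °C for 24 h, resuspended in Mueller-Hinton broth, and diluted to 10^5 CFU/mL to seed Mueller-Hinton agar plates. 6 mm disks loaded with 100 µg compound were incubated 20 h at 37 °C. Inhibition zones over 10 mm in diameter were scored positive.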

Staphylococcus aureus [4] = test: Antimicrobial activity against methicillin-resistant Staphylococcus aureus 0022 after 20 hrs by serial twofold dilution method; format: functional; settings: Staphylococcus aureus, 0022, 20 h; method in brief: as §1
Staphylococcus aureus [5] = test: Antimicrobial activity against methicillin-resistant Staphylococcus aureus 0002 after 20 hrs by serial twofold dilution method; format: functional; settings: Staphylococcus aureus, 0002, 20 h; method in brief: as §1
Staphylococcus aureus [6] = test: Antimicrobial activity against methicillin-resistant Staphylococcus aureus 0013 after 20 hrs by serial twofold dilution method; format: functional; settings: Staphylococcus aureus, 0013, 20 h; method in brief: as §1
Staphylococcus aureus [7] = test: Antimicrobial activity against methicillin-resistant Staphylococcus aureus 0001 at 100 ug after 20 hrs by agar plate diffusion assay; format: functional, organism-based; method in brief: as §2
Staphylococcus aureus [8] = test: Antimicrobial activity against methicillin-resistant Staphylococcus aureus 0004 at 100 ug after 20 hrs by agar plate diffusion assay; format: functional, organism-based; method in brief: as §2
Staphylococcus aureus [9] = test: Antimicrobial activity against methicillin-resistant Staphylococcus aureus 0006 after 20 hrs by serial twofold dilution method; format: functional; settings: Staphylococcus aureus, 0006, 20 h; method in brief: as §1
Staphylococcus aureus [10] = test: Antimicrobial activity against methicillin-resistant Staphylococcus aureus 0016 at 100 ug after 20 hrs by agar plate diffusion assay; format: functional, organism-based; method in brief: as §2
Staphylococcus aureus [11] = test: Antimicrobial activity against methicillin-resistant Staphylococcus aureus 0016 after 20 hrs by serial twofold dilution method; format: functional; settings: Staphylococcus aureus, 0016, 20 h; method in brief: as §1
Staphylococcus aureus [12] = test: Antimicrobial activity against methicillin-resistant Staphylococcus aureus 0012 at 100 ug after 20 hrs by agar plate diffusion assay; format: functional, organism-based; method in brief: as §2
Staphylococcus aureus [13] = test: Antimicrobial activity against methicillin-resistant Staphylococcus aureus 0020 after 20 hrs by serial twofold dilution method; format: functional; settings: Staphylococcus aureus, 0020, 20 h; method in brief: as §1
Staphylococcus aureus [14] = test: Antimicrobial activity against methicillin-resistant Staphylococcus aureus 0008 after 20 hrs by serial twofold dilution method; format: functional; settings: Staphylococcus aureus, 0008, 20 h; method in brief: as §1
Staphylococcus aureus [15] = test: Antimicrobial activity against methicillin-resistant Staphylococcus aureus 0005 after 20 hrs by serial twofold dilution method; format: functional; settings: Staphylococcus aureus, 0005, 20 h; method in brief: as §1
Staphylococcus aureus [16] = test: Antimicrobial activity against methicillin-resistant Staphylococcus aureus 0009 after 20 hrs by serial twofold dilution method; format: functional; settings: Staphylococcus aureus, 0009, 20 h; method in brief: as §1
Staphylococcus aureus [17] = test: Antimicrobial activity against methicillin-resistant Staphylococcus aureus 0006 at 100 ug after 20 hrs by agar plate diffusion assay; format: functional, organism-based; method in brief: as §2
Staphylococcus aureus [18] = test: Antimicrobial activity against methicillin-resistant Staphylococcus aureus 0019 after 20 hrs by serial twofold dilution method; format: functional; settings: Staphylococcus aureus, 0019, 20 h; method in brief: as §1
Staphylococcus aureus [19] = test: Antimicrobial activity against methicillin-resistant Staphylococcus aureus 0004 after 20 hrs by serial twofold dilution method; format: functional; settings: Staphylococcus aureus, 0004, 20 h; method in brief: as §1
Staphylococcus aureus [20] = test: Antimicrobial activity against methicillin-resistant Staphylococcus aureus 0002 at 100 ug after 20 hrs by agar plate diffusion assay; format: functional, organism-based; method in brief: as §2
Staphylococcus aureus [21] = test: Antimicrobial activity against methicillin-resistant Staphylococcus aureus 0007 at 100 ug after 20 hrs by agar plate diffusion assay; format: functional, organism-based; method in brief: as §2
Staphylococcus aureus [22] = test: Antimicrobial activity against methicillin-resistant Staphylococcus aureus 0017 at 100 ug after 20 hrs by agar plate diffusion assay; format: functional, organism-based; method in brief: as §2
Staphylococcus aureus [23] = test: Antimicrobial activity against methicillin-resistant Staphylococcus aureus 0008 at 100 ug after 20 hrs by agar plate diffusion assay; format: functional, organism-based; method in brief: as §2
Staphylococcus aureus [24] = test: Antimicrobial activity against methicillin-resistant Staphylococcus aureus 0020 at 100 ug after 20 hrs by agar plate diffusion assay; format: functional, organism-based; method in brief: as §2
Staphylococcus aureus [25] = test: Antimicrobial activity against methicillin-resistant Staphylococcus aureus 0021 at 100 ug after 20 hrs by agar plate diffusion assay; format: functional, organism-based; method in brief: as §2
Staphylococcus aureus [26] = test: Antimicrobial activity against methicillin-resistant Staphylococcus aureus 0013 at 100 ug after 20 hrs by agar plate diffusion assay; format: functional, organism-based; method in brief: as §2
Staphylococcus aureus [27] = test: Antimicrobial activity against methicillin-resistant Staphylococcus aureus 0021 after 20 hrs by serial twofold dilution method; format: functional; settings: Staphylococcus aureus, 0021, 20 h; method in brief: as §1
Staphylococcus aureus [28] = test: Antimicrobial activity against methicillin-resistant Staphylococcus aureus 0003 at 100 ug after 20 hrs by agar plate diffusion assay; format: functional, organism-based; method in brief: as §2
Staphylococcus aureus [29] = test: Antimicrobial activity against methicillin-resistant Staphylococcus aureus 0022 at 100 ug after 20 hrs by agar plate diffusion assay; format: functional, organism-based; method in brief: as §2
Staphylococcus aureus [30] = test: Antimicrobial activity against methicillin-resistant Staphylococcus aureus 0009 at 100 ug after 20 hrs by agar plate diffusion assay; format: functional, organism-based; method in brief: as §2
Staphylococcus aureus [31] = test: Antimicrobial activity against methicillin-resistant Staphylococcus aureus 0007 after 20 hrs by serial twofold dilution method; format: functional; settings: Staphylococcus aureus, 0007, 20 h; method in brief: as §1
Staphylococcus aureus [32] = test: Antimicrobial activity against methicillin-resistant Staphylococcus aureus 0019 at 100 ug after 20 hrs by agar plate diffusion assay; format: functional, organism-based; method in brief: as §2
Staphylococcus aureus [33] = test: Antimicrobial activity against methicillin-resistant Staphylococcus aureus 0017 after 20 hrs by serial twofold dilution method; format: functional; settings: Staphylococcus aureus, 0017, 20 h; method in brief: as §1
Staphylococcus aureus [34] = test: Antimicrobial activity against methicillin-resistant Staphylococcus aureus 0018 at 100 ug after 20 hrs by agar plate diffusion assay; format: functional, organism-based; method in brief: as §2
Staphylococcus aureus [35] = test: Antimicrobial activity against methicillin-resistant Staphylococcus aureus 0003 after 20 hrs by serial twofold dilution method; format: functional; settings: Staphylococcus aureus, 0003, 20 h; method in brief: as §1
Staphylococcus aureus [36] = test: Antimicrobial activity against methicillin-resistant Staphylococcus aureus 0012 after 20 hrs by serial twofold dilution method; format: functional; settings: Staphylococcus aureus, 0012, 20 h; method in brief: as §1
Staphylococcus aureus [37] = test: Antimicrobial activity against methicillin-resistant Staphylococcus aureus 0001 after 20 hrs by serial twofold dilution method; format: functional; settings: Staphylococcus aureus, 0001, 20 h; method in brief: as §1

## COc1ccc(-c2c(O)c(C=O)cc3ccc(O)c(OC)c23)cc1OC
Staphylococcus aureus [1]
  Activity: inactive

## COc1ccc(-c2c3c(cc4ccc(O)c(OC)c24)C(=O)OC3)cc1OC
Staphylococcus aureus [1]
  Activity: inactive

## COc1cc(C[C@@H](CO)[C@H](CO)Cc2ccc(O)c(OC)c2)ccc1O
Staphylococcus aureus [1]
  Activity: inactive

## COc1ccc(-c2cc(C=O)cc3ccc(O)c(OC)c23)cc1OC
Staphylococcus aureus [1]
  Activity: inactive

## COc1cc2c(cc1OC)C(O)c1c(C=O)cc3ccc(O)c(OC)c3c1-2 (stereo unspecified) [VITROFOLAL C]
Staphylococcus aureus [2]
  MIC: > 64 µg/mL
Staphylococcus aureus [3]
  Activity: Active
Staphylococcus aureus [4]
  MIC: > 64 µg/mL
Staphylococcus aureus [5]
  MIC: 64 µg/mL (≈ 175 µM)
Staphylococcus aureus [6]
  MIC: > 64 µg/mL
Staphylococcus aureus [7]
  Activity: Active
Staphylococcus aureus [8]
  Activity: Active
Staphylococcus aureus [1]
  Activity: inactive
Staphylococcus aureus [9]
  MIC: 64 µg/mL (≈ 175 µM)
Staphylococcus aureus [10]
  Activity: Active
Staphylococcus aureus [11]
  MIC: 64 µg/mL (≈ 175 µM)
Staphylococcus aureus [12]
  Activity: Active
Staphylococcus aureus [13]
  MIC: 64 µg/mL (≈ 175 µM)
Staphylococcus aureus [14]
  MIC: 64 µg/mL (≈ 175 µM)
Staphylococcus aureus [15]
  MIC: 64 µg/mL (≈ 175 µM)
Staphylococcus aureus [16]
  MIC: > 64 µg/mL
Staphylococcus aureus [17]
  Activity: Active
Staphylococcus aureus [18]
  MIC: > 64 µg/mL
Staphylococcus aureus [19]
  MIC: > 64 µg/mL
Staphylococcus aureus [20]
  Activity: Active
Staphylococcus aureus [21]
  Activity: Active
Staphylococcus aureus [22]
  Activity: Active
Staphylococcus aureus [23]
  Activity: Active
Staphylococcus aureus [24]
  Activity: Active
Staphylococcus aureus [25]
  Activity: Active
Staphylococcus aureus [26]
  Activity: Active
Staphylococcus aureus [27]
  MIC: > 64 µg/mL
Staphylococcus aureus [28]
  Activity: Active
Staphylococcus aureus [29]
  Activity: Active
Staphylococcus aureus [30]
  Activity: Active
Staphylococcus aureus [31]
  MIC: 64 µg/mL (≈ 175 µM)
Staphylococcus aureus [32]
  Activity: Active
Staphylococcus aureus [33]
  MIC: > 64 µg/mL
Staphylococcus aureus [34]
  Activity: Active
Staphylococcus aureus [35]
  MIC: > 64 µg/mL
Staphylococcus aureus [36]
  MIC: > 64 µg/mL
Staphylococcus aureus [37]
  MIC: > 64 µg/mL
